Bioassay records deposited in PubChem BioAssay by Johns Hopkins Ion Channel Center.
TRPC4 agonist – activators of mouse TRPC4 channel, primary screen, Fluo4 calcium, HEK293 TRPC4beta/mu-opioid cells | Short transient receptor potential channel 4 (Mus musculus), Q9QUQ5 | Fluo4 calcium fluorescence; hits give high values | B-score at 10 µM | hit rate 0.49% among 310,000 | AID 2237, 2010;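 active = B-score above 5 SD of library B-scores, and initial fluorescence ratio not above library mean plus 5 SD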;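 also: positive B-score marks a calcium rise read as TRPC4 activation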
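Assay system: HEK293 stable line with TRPC4beta plus mu-opioid receptor. Times: dye 45 min RT, read 110 s. Measured by: kinetic Fluo4 calcium fluorescence. Measure: B score of integrated ratio. Controls: assay buffer as low control, maximal DAMGO as high control.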
TRPC4 PAM – positive allosteric modulators of TRPC4, primary screen, cell-based, mouse TRPC4beta, HEK293 mu-opioid, Fluo-4 calcium. DAMGO EC20, Fluo-4 Ca2+ flux; hits give high values. hit rate 0.42% among 310,000. Short transient receptor potential channel 4 (Mus musculus), Q9QUQ5. B-score at 10 µM. AID 2227, 2009;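 active = B-score of calcium response area above 5 SD of library B-scores, with initial fluorescence ratio within 5 SD of library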
TRPC6 activator – mouse TRPC6 channel activators, primary screen, cell-based, HEK293, membrane potential dye; Short transient receptor potential channel 6 (Mus musculus), Q61143; B-score at 10 µM; hit rate 0.13% among 310,000; HEK293-TRPC6 membrane potential dye fluorescence; hits give high values;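 active = B-score of the integrated fluorescence ratio above library mean plus 3 SD, and starting fluorescence ratio within library mean plus 5 SD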;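 also: higher score means more depolarization so channel activation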
Target sequence (Q61143 whole entry, looked up): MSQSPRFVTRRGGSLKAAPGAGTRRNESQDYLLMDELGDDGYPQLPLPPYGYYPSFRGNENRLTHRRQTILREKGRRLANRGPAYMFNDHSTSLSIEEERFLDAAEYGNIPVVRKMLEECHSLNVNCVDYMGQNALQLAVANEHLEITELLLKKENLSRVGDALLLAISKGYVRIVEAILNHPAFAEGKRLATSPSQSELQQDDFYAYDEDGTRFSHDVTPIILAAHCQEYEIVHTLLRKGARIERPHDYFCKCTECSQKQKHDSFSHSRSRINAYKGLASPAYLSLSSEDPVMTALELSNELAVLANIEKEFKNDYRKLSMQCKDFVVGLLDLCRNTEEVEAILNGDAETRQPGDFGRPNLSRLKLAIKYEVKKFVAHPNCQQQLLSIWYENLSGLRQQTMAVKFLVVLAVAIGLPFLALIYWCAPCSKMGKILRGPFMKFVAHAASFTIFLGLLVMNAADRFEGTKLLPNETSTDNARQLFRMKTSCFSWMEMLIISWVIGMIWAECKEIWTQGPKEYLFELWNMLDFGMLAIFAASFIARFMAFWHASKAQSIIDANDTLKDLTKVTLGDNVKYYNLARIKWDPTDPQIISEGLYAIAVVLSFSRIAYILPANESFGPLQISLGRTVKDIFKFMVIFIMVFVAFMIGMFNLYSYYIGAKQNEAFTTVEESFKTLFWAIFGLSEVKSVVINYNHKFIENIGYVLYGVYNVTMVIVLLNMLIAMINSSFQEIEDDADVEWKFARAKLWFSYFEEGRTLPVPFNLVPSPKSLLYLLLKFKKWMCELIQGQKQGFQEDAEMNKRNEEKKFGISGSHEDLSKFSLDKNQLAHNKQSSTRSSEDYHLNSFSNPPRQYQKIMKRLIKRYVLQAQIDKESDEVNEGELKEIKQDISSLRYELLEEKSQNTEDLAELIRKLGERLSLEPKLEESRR
TRPC6 inh – mouse TRPC6 channel inhibitors, primary screen, cell-based, HEK293, membrane potential dye; Short transient receptor potential channel 6 (Mus musculus), Q61143; ACh-evoked depolarization; hits give low values; B-score at 10 µM; hit rate 1.1% among 310,000;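 active = B-score under library mean minus 3 SD, initial fluorescence not abnormally high, positive integrated signal ratio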;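 also: B-score derived from integrated fluorescence ratio over the kinetic read; more negative B-score means stronger inhibition of depolarization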
TRPC4 inh – inhibitors of mouse TRPC4 channel, primary screen, Fluo4 calcium, HEK293 TRPC4beta/mu-opioid cells. DAMGO-evoked Fluo4 calcium flux; hits give low values. B-score at 10 µM. hit rate 0.39% among 300,000;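 active = B-score over 3 SD under the library average, no early fluorescence shift, positive overall ratio signal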
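test system = HEK293 cells with stable TRPC4beta plus mu-opioid receptor expression | detection = Fluo4 Ca2+ flux fluorescence | read-out = integrated fluorescence ratio relative to baseline, converted to per-well B score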
TRPC4 sel inh 2 – mouse TRPC4 off-target activity of TRPC6 inhibitors, second screen. shares compounds with TRPC6 inh. HEK293 TRPC4/MOR, membrane potential dye fluorescence; channel activated by saturating DAMGO dose. inhibition, % at 10 µM. hit rate 42% among 920. AID 2776;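 active = compounds whose fluorescence signal differed from control wells by over 3 SD, either direction, in both duplicate plates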
TRPC4 spec – mouse TRPC4 modulation by TRPC6 hits, confirmation, selectivity assay for TRPC6 inhibitor project, cell-based, HEK293 TRPC4/mu-opioid, membrane potential dye; membrane potential fluorescence; shares compounds with TRPC6 inh; hit rate 61% among 920; activity change, negative = inhibition, % at 10 µM;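 active = rise or fall in signal beyond 3 SD of buffer-only wells in both replicate plates, either sign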;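 also: integrated kinetic ratio of fluorescence range over baseline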
HEK293 MPD ctr 2-1 – nonspecific membrane potential effects, parental HEK293, confirmation, counter-screen for TRPC6 inhibitor project, cell-based, second counter screen. shares compounds with TRPC6 inh. parental HEK293 membrane potential dye fluorescence; maximal acetylcholine challenge after compound addition. signal change vs control, % at 10 µM. hit rate 31% among 920;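 active = membrane potential signal moving either way by over 3 SD of the maximum-effect control, in both duplicate plates, meaning non-specific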
HEK293 MPD ctr-1 – membrane potential modulation in parental HEK293, confirmation, counter-screen for TRPC6 inhibitor project, cell-based; shares compounds with TRPC6 inh; parental HEK293 membrane potential dye fluorescence; membrane potential signal change, % at 10 µM; hit rate 60% among 920;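 active = membrane potential signal shifting up or down by more than 3 SD of buffer-only wells, on both duplicate plates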
HEK293 MPD ctr-2 – parental HEK293 membrane potential modulation, confirmation, counter-screen for TRPC6 modulator project, cell-based. AID 488924, 2010. shares compounds with TRPC6 inh. membrane potential dye fluorescence. hit rate 51% among 2,400. membrane potential signal change, % at 10 µM;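 active = membrane potential signal moves up or down beyond 5 SD from buffer-only wells, on both duplicate plates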
HEK293 MPD ctr 2-2 – second check of TRPC6 modulator effects in parental HEK293 cells; membrane potential dye fluorescence; after compound, maximal acetylcholine stimulation; inhibition, % at 10 µM; shares compounds with TRPC6 inh; hit rate 14% among 2,400;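 active = membrane potential signal drops by more than 5 SD from the mean control signal, in both duplicate plates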
TRPC4 ctr mod – TRPC4 modulation by TRPC6 hit compounds, confirmation, selectivity assay for TRPC6 modulator project, cell-based, HEK293 TRPC4/mu-opioid, membrane potential dye, mouse | shares compounds with TRPC6 inh | membrane potential fluorescence | percent change from control (negative = decrease, positive = increase), % at 10 µM | hit rate 69% among 2,400;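 active = membrane potential signal moved up or down beyond 5 SD of buffer control wells, in both duplicate plates, actives on both sides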
TRPC4 ctr inh 2 – second check of whether TRPC6 modulators also affect mouse TRPC4; inhibition, % at 10 µM; HEK293 TRPC4/mu-opioid, membrane potential dye fluorescence; stimulated with maximal-effect DAMGO; AID 488928; hit rate 55% among 2,400; shares compounds with TRPC6 inh;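 active = drop in membrane potential signal beyond 5 SD of the control wells in both duplicate plates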;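 also: TRPC4 counter screen for TRPC6 hits run under conditions tuned for TRPC6 not TRPC4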
TRPC6 block conf – mouse TRPC6 channel inhibitors, confirmation, HEK293 cells, membrane potential dye, duplicate; ACh-evoked depolarization; shares compounds with TRPC6 inh; inhibition, % at 10 µM; hit rate 43% among 3,300;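 active = fluorescence ratio falls more than 5 SD below the full-stimulation control mean, in both duplicate runs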;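 also: integrated fluorescence ratio of peak minus minimum over baseline after agonist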
TRPC6 act conf – mouse TRPC6 channel activators, confirmation, HEK293 cells, membrane potential dye, duplicate. shares compounds with TRPC6 inh. HEK293-TRPC6 membrane potential dye fluorescence, FDSS. activation, % at 10 µM. hit rate 11% among 2,800;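 active = ratio signal rise beyond 5 SD above unstimulated control wells' mean, seen in both duplicate runs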
Large screens that a line does not name were inactive (follow-up assays come after a bar, where shown). Sampled rows, rich in hits. Any-hit rate of the full collection: about 2.3%.

C[N+]1(C)CCC(OC(=O)C(c2ccccc2)c2ccccc2)CC1	TRPC6 inh -7.3 | TRPC4 sel inh 2 inactive | TRPC4 spec inactive | HEK293 MPD ctr 2-1 -18% | HEK293 MPD ctr-1 inactive | TRPC6 block conf 91% | TRPC6 act conf inactive
O=[N+]([O-])c1ccc(N2CCCC2)c(F)c1Br	none
O=C(NC1CN2CCC1CC2)c1cc(Cl)c([N+](=O)[O-])c2nc[nH]c12 (stereo unspecified)	TRPC6 inh -5.9 | HEK293 MPD ctr-2 -218% | HEK293 MPD ctr 2-2 inactive | TRPC4 ctr mod -33% | TRPC4 ctr inh 2 inactive | TRPC6 block conf inactive | TRPC6 act conf inactive
CCCCCSc1cc(OC)c(CCN)cc1OC	TRPC6 inh -6.5 | HEK293 MPD ctr-2 inactive | HEK293 MPD ctr 2-2 inactive | TRPC4 ctr mod inactive | TRPC4 ctr inh 2 59% | TRPC6 block conf 40% | TRPC6 act conf inactive
O=c1oc2ccccc2c(O)c1C(c1ccc([N+](=O)[O-])cc1)c1c(O)c2ccccc2oc1=O	TRPC6 inh -7.3 | TRPC4 sel inh 2 inactive | TRPC4 spec inactive | HEK293 MPD ctr 2-1 inactive | HEK293 MPD ctr-1 -272% | TRPC6 block conf inactive | TRPC6 act conf inactive
CC1CN(c2ccc([N+](=O)[O-])c3cccnc23)CC(C)N1 (stereo unspecified)	TRPC4 agonist 104, TRPC6 inh -10 | HEK293 MPD ctr-2 -358% | HEK293 MPD ctr 2-2 inactive | TRPC4 ctr mod -60% | TRPC4 ctr inh 2 64% | TRPC6 block conf 58% | TRPC6 act conf inactive
CN(c1ccc(OCC(=O)N2CCN(C/C=C/c3ccccc3)CC2)cc1)S(=O)(=O)c1cccs1	none
C/C(CC(c1ccccc1)c1c(O)c2ccccc2oc1=O)=N\Nc1ccc([N+](=O)[O-])cc1[N+](=O)[O-] (stereo unspecified)	none
O=C(c1ccc(Cl)cc1)C1CCCN(Cc2ccon2)C1 (stereo unspecified)	none
COc1cc2c(cc1OC)CN(c1ccc([N+](=O)[O-])c(C(F)(F)F)c1)CC2	none
O=C(O)c1cccc2nc3ccccc3nc12	none
COc1ccccc1CN1CCCC(C(=O)c2ccccc2SC)C1 (stereo unspecified)	none
CN1CCN(c2ccc([N+](=O)[O-])c(N/N=C3\CN4CCC3CC4)c2)CC1	TRPC6 inh -12 | HEK293 MPD ctr-2 -230% | HEK293 MPD ctr 2-2 70% | TRPC4 ctr mod -48% | TRPC4 ctr inh 2 82% | TRPC6 block conf 76% | TRPC6 act conf inactive
C#CC[N+]1(C)[C@@H]2CC[C@H]1CC(OC(=O)C(CO)c1ccccc1)C2 (stereo partly specified)	TRPC6 inh -11 | TRPC4 sel inh 2 inactive | TRPC4 spec inactive | HEK293 MPD ctr 2-1 -21% | HEK293 MPD ctr-1 inactive | TRPC6 block conf 94% | TRPC6 act conf inactive
C[N+]1(C)[C@@H]2CC[C@H]1CC(OC(=O)[C@@H](CO)c1ccccc1)C2 (stereo partly specified)	TRPC6 inh -7.7 | TRPC4 sel inh 2 inactive | TRPC4 spec inactive | HEK293 MPD ctr 2-1 -38% | HEK293 MPD ctr-1 inactive | TRPC6 block conf 96% | TRPC6 act conf inactive
O=[N+]([O-])c1ccc(N2CCCC2)c2ncccc12	none
O=C(COc1ccc(Cl)cc1)N(c1ccccc1Cl)C1CN2CCC1CC2 (stereo unspecified)	TRPC6 inh -5.3 | HEK293 MPD ctr-2 132% | HEK293 MPD ctr 2-2 inactive | TRPC4 ctr mod 26% | TRPC4 ctr inh 2 52% | TRPC6 block conf inactive
CN1C2CCC1CC(OC(c1ccccc1)c1ccccc1N)C2 (stereo unspecified)	TRPC6 inh -5.6 | HEK293 MPD ctr-2 110% | HEK293 MPD ctr 2-2 92% | TRPC4 ctr mod 21% | TRPC4 ctr inh 2 40% | TRPC6 block conf 88%
O=C(O)C1Cc2ccccc2N2CCCC12 (stereo unspecified)	none
CCCc1c(C)nc(-c2ccc(C)cc2)nc1OC(=O)N(C)C	none
O=S(=O)(NC1CN2CCC1CC2)c1ccc(Cl)cc1 (stereo unspecified)	none
CCCNC(=O)N1[C@H]2CC[C@@H]1C(C(=O)OC)=C(c1ccc(S(C)(=O)=O)cc1)C2	none
c1ccc(-n2ccnc2)cc1	none
CNP1(NC)=NC(C(F)(F)F)=NC(C(F)(F)F)=N1	none
COc1cccc(C2(C#N)CCN(C)CC2)c1	none
